Experimental data from different studies.
Compare with care: the assays were run in different laboratories.
SLC6A2: Sodium-dependent noradrenaline transporter (SLC6A2, Homo sapiens, UniProt P23975)
CES2: Cocaine esterase (CES2, Homo sapiens, UniProt O00748)
Oprk1: Kappa-type opioid receptor (Oprk1, Mus musculus, UniProt P33534)
WD repeat-containing protein 91: WD repeat-containing protein 91 (Homo sapiens, UniProt A4D1P6)
FPR1: fMet-Leu-Phe receptor (FPR1, Homo sapiens, UniProt P21462)

CNc1nc(C#Cc2ccc(Cl)s2)nc2c1ncn2[C@H]1[C@H](O)[C@H](O)[C@]2(CC#N)C[C@H]12  EC50 (SLC6A2; ligand displacement; radioligand): 3.9 µM
CCc1ccccc1/C=C1\Cc2cc(OC)c(OC)cc2C1=O  IC50 (CES2; enzyme activity; inhibitor; fluorescence; with preincubation): 1.48 µM
O=C(CCNC(=O)CNC(=O)CC(c1ccccc1)(c1ccccc1)c1ccccc1)NC[C@@H]1CCCN(Cc2ccc(F)nc2)C1  IC50 (Muscarinic acetylcholine receptor M5 (CHRM5, Homo sapiens, UniProt P08912); ligand displacement; radioligand; cell membranes): > 30 µM
CC(C)[C@@H](CN1CCc2ccccc2C1)NC(=O)c1ccc([N+](=O)[O-])s1  Ki (Oprk1; ligand displacement; radioligand): 9.06 µM
CNc1nc(N[C@@H]2CCc3c(C#N)cccc32)cc(-c2cccc(N3CCCC3)c2)n1  Kd (WD repeat-containing protein 91; binding; SPR): 1 µM
COc1cc2c(cc1OC)C(=O)/C(=C/c1ccc(C)c(C)c1)C2  IC50 (CES2; enzyme activity; inhibitor; fluorescence; with preincubation): > 100 µM
CCOC(=O)[C@@]12C[C@@H]1[C@@H](n1cnc3c(NCCCCCCc4ccccc4)nc(C#Cc4ccc(Cl)s4)nc31)[C@H](O)[C@@H]2O  Ki (SLC6A2; ligand displacement; radioligand): 5.4 µM
O=c1cc(-c2ccc(O)cc2)oc2cc(O)cc(O)c12  Kd (NACHT, LRR and PYD domains-containing protein 3 (NLRP3, Homo sapiens, UniProt Q96P20); binding; SPR): 18.7 µM
CC(C)[C@@H](CN1CCc2ccccc2C1)NC(=O)c1cccc(-c2cccnc2)c1  Ki (Oprk1; ligand displacement; radioligand): 6.15 µM
N#Cc1ccc(C[C@H](NC(=O)c2cc3ccc(F)cc3[nH]2)C(=O)N2CCc3ccccc32)cc1  EC50 (FPR1; calcium signal; agonist): 23.1 µM
CN1C(C(=O)Nc2ccccn2)=C(O)c2ccccc2S1(=O)=O  IC50 (CES2; enzyme activity; inhibitor; fluorescence; with preincubation): > 100 µM
N#CC[C@@]12C[C@@H]1[C@@H](n1cnc3c(NCc4cccc(Cl)c4)nc(C#Cc4ccc(Cl)s4)nc31)[C@H](O)[C@@H]2O  Ki (SLC6A2; ligand displacement; radioligand): 4.1 µM
COc1cc([C@@H]2c3cc4c(cc3[C@@H](O[C@@H]3O[C@@H]5CO[C@@H](C)O[C@H]5[C@H](O)[C@H]3O)[C@H]3COC(=O)[C@H]23)OCO4)cc(OC)c1O  IC50 (CES2; enzyme activity; inhibitor; fluorescence; with preincubation): > 100 µM
CC(C)[C@@H](CN1CCc2ccccc2C1)NC(=O)c1c(Cl)cncc1Cl  Ki (Oprk1; ligand displacement; radioligand): 39.7 µM
COc1cc2c(cc1OC)C(=O)/C(=C/c1ccc(O)cc1)C2  IC50 (CES2; enzyme activity; inhibitor; fluorescence; with preincubation): 1.89 µM
CN1C(=O)C(c2c(-c3ccc(Cl)cc3)[nH]c3c2c(=O)[nH]c(=O)n3C)c2ccccc21 (stereo not shown)  Kd (WD repeat-containing protein 91; binding; SPR): 2 µM
CCOC(=O)[C@@]12C[C@@H]1[C@@H](n1cnc3c(NCc4cccc(Cl)c4)nc(C#Cc4ccc(Cl)s4)nc31)[C@H](O)[C@@H]2O  Ki (SLC6A2; ligand displacement; radioligand): 1.2 µM
COc1cc2c(cc1OC)C(=O)/C(=C/c1ccc(C)cc1Cl)C2  IC50 (CES2; enzyme activity; inhibitor; fluorescence; with preincubation): > 100 µM
CNc1nc(C#Cc2ccc(Cl)s2)nc2c1ncn2[C@H]1[C@H](O)[C@H](O)[C@]2(C(=O)OC)C[C@H]12  EC50 (SLC6A2; ligand displacement; radioligand): 0.75 µM
O=C(c1ccc(OCCN2CCCCC2)cc1)c1c(-c2ccc(O)cc2)sc2cc(O)ccc12  IC50 (CES2; enzyme activity; inhibitor; fluorescence; with preincubation): > 100 µM
CCOC(=O)[C@@]12C[C@@H]1[C@@H](n1cnc3c(NCCCCCc4ccccc4)nc(C#Cc4ccc(Cl)s4)nc31)[C@H](O)[C@@H]2O  Ki (SLC6A2; ligand displacement; radioligand): 0.82 µM
N#Cc1ccc(C[C@H](Nc2nnc(-c3cccc(Br)c3)o2)C(=O)N2CCc3ccccc32)cc1  EC50 (FPR1; calcium signal; agonist): 27 µM
CCOC(=O)[C@@]12C[C@@H]1[C@@H](n1cnc3c(NCCCCCc4ccccc4)nc(I)nc31)[C@H](O)[C@@H]2O  Ki (SLC6A2; ligand displacement; radioligand): 4.6 µM
CC(C)[C@@H](CN1CCc2ccccc2C1)NC(=O)c1ccc(F)cc1  Ki (Oprk1; ligand displacement; radioligand): 36.2 µM
CCCC[C@H](NC(C)=O)C(=O)N[C@H]1CC(=O)NCCCC[C@@H](C(=O)N[C@@H](C(=O)N2CCC[C@@H]2C(N)=O)C(C)C)NC(=O)[C@H](Cc2c[nH]c3ccccc23)NC(=O)[C@H](CCCN=C(N)N)NC(=O)[C@@H](Cc2ccc3ccccc3c2)NC(=O)[C@@H]2CCCN2C1=O  EC50 (Melanocortin receptor 4 (MC4R, Homo sapiens, UniProt P32245); cAMP; agonist): > 1 µM
COc1cc2c(cc1OC)C(=O)/C(=C/c1cccc3ccccc13)C2  IC50 (CES2; enzyme activity; inhibitor; fluorescence; with preincubation): 15.3 µM
CCOC(=O)[C@@]12C[C@@H]1[C@@H](n1cnc3c(Nc4ccccc4)nc(C#Cc4ccc(Cl)s4)nc31)[C@H](O)[C@@H]2O  Ki (SLC6A2; ligand displacement; radioligand): 2.3 µM
N#Cc1ccc(C[C@H](Nc2nnc(-c3cccc(Br)c3)s2)C(=O)N2CCc3ccccc32)cc1  EC50 (FPR1; calcium signal; agonist): 32.9 µM
